ChEMBL document CHEMBL5338733, “Heterobifunctional Ligase Recruiters Enable pan-Degradation of Inhibitor of Apoptosis Proteins” (J Med Chem, 2023)
Activity calls are given as the source filed them. No cut-off for these calls is given here.

Legend:
[1] = target: T1, von Hippel-Lindau disease tumor suppressor/IAP (Homo sapiens) (UniProt P98170+Q13489+Q13490+P40337); assay: PROTAC activity at VHL/IAP in human MM1.S cells assessed as induction of VHL30 degradation by measuring remaining protein level at 0.1 uM incubated for 16 hrs by western blot analysis; assay type: cell-based
T1 sequence (P40337 whole entry, looked up): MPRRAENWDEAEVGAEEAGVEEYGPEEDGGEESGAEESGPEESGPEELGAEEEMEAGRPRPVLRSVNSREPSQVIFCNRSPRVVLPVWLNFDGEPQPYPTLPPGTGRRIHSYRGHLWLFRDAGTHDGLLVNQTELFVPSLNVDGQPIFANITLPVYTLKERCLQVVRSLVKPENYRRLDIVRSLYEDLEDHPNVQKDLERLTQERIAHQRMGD
T1 sequence (P98170 whole entry, looked up): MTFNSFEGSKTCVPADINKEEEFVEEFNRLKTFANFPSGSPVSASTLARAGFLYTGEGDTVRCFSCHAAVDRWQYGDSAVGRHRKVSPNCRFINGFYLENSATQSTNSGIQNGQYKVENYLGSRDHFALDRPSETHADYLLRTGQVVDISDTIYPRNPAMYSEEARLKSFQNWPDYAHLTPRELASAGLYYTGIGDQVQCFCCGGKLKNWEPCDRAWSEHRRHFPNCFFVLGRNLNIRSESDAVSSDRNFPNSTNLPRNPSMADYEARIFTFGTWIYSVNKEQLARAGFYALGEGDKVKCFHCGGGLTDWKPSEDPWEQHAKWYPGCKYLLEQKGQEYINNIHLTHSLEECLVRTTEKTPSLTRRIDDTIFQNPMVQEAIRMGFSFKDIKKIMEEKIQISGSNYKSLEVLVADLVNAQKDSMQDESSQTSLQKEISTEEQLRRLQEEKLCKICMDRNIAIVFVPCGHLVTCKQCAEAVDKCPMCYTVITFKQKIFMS
T1 sequence (Q13489 whole entry, looked up): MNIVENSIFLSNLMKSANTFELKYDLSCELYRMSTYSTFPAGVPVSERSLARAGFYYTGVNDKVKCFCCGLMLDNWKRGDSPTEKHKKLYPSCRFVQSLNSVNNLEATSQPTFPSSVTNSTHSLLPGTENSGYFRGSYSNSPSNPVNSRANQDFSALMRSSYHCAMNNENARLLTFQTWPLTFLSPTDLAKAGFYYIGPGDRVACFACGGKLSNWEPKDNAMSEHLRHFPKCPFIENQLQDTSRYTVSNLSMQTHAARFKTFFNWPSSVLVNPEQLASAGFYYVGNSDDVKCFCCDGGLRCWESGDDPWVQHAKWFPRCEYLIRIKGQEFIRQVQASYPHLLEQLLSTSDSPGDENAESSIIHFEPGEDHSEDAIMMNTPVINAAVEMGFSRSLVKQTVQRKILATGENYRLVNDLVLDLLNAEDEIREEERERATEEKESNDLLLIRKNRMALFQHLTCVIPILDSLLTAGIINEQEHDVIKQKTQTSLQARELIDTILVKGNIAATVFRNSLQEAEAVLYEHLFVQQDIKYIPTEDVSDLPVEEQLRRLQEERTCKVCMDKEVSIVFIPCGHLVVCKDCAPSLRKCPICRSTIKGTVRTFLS
T1 sequence (Q13490 whole entry, looked up): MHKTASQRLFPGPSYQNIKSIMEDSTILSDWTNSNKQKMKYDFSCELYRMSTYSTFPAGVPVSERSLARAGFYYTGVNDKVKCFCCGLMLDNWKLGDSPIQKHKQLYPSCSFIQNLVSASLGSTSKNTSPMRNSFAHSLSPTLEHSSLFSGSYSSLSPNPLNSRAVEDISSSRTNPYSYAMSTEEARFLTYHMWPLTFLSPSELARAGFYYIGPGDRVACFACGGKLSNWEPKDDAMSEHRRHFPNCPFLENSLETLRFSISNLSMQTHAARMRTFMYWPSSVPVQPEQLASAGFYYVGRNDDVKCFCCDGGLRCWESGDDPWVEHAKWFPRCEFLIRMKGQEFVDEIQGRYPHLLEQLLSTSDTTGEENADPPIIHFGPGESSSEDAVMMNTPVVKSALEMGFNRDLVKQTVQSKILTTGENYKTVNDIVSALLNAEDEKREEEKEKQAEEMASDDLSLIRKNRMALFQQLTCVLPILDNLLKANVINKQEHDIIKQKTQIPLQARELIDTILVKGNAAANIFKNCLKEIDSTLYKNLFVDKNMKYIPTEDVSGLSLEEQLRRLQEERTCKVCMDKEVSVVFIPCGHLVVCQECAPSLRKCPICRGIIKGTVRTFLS
Outline: (§1)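 MM.1S cells treated 16 h at the stated concentration. Lysed, run on SDS-PAGE and transferred to PVDF. Probed with primary antibodies overnight at 4 °C, then HRP secondaries, with ECL detection. Band densitometry normalized to loading control and to DMSO-treated cells. Averages of at least three independent experiments.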

[2] = target: T2, von Hippel-Lindau disease tumor suppressor/Baculoviral IAP repeat-containing protein 2 (Homo sapiens) (UniProt Q13490+P40337); assay: PROTAC activity at VHL/IAP in human MM1.S cells assessed as induction of cIAP1 degradation at 0.1 to 1 uM incubated for 16 hrs by western blot analysis; assay type: cell-based; settings: dose 0.1-1 µM
T2 sequence (P40337 whole entry, looked up): as the sequence (P40337 whole entry, looked up) above
T2 sequence (Q13490 whole entry, looked up): as the sequence (Q13490 whole entry, looked up) above
Outline: (§2)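 MM.1S cells (RPMI-1640, 10% FBS, 1% pen/strep, 1% L-glutamine, 37 °C, 5% CO2) exposed to compound or DMSO for 16 h. Lysed in IP lysis buffer, SDS-PAGE, PVDF transfer, primary antibody overnight at 4 °C, HRP secondary, ECL detection. Bands quantified densitometrically, normalized to loading control and DMSO, reported as remaining protein; at least three independent experiments.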

[3] = target: T3, von Hippel-Lindau disease tumor suppressor/Baculoviral IAP repeat-containing protein 3 (Homo sapiens) (UniProt Q13489+P40337); assay: PROTAC activity at VHL/IAP in human MM1.S cells assessed as induction of cIAP2 degradation at 0.1 to 1 uM incubated for 16 hrs by western blot analysis; assay type: cell-based; settings: dose 0.1-1 µM; outline: as §2
T3 sequence (P40337 whole entry, looked up): as the sequence (P40337 whole entry, looked up) above
T3 sequence (Q13489 whole entry, looked up): as the sequence (Q13489 whole entry, looked up) above

[4] = target: T4, von Hippel-Lindau disease tumor suppressor/E3 ubiquitin-protein ligase XIAP (Homo sapiens) (UniProt P98170+P40337); assay: PROTAC activity at VHL/IAP in human MM1.S cells assessed as induction of XIAP degradation at 0.1 to 1 uM incubated for 16 hrs by western blot analysis; assay type: cell-based; settings: dose 0.1-1 µM; outline: as §1
T4 sequence (P40337 whole entry, looked up): as the sequence (P40337 whole entry, looked up) above
T4 sequence (P98170 whole entry, looked up): as the sequence (P98170 whole entry, looked up) above

[5] = target: T5, Protein cereblon/E3 ubiquitin-protein ligase XIAP (Homo sapiens) (UniProt P98170+Q96SW2); assay: PROTAC activity at CRBN/IAP in human MM1.S cells assessed as induction of XIAP degradation by measuring remaining protein level at 0.1 uM incubated for 16 hrs by western blot analysis; assay type: cell-based; outline: as §1
T5 sequence (P98170 whole entry, looked up): as above
T5 sequence (Q96SW2 whole entry, looked up): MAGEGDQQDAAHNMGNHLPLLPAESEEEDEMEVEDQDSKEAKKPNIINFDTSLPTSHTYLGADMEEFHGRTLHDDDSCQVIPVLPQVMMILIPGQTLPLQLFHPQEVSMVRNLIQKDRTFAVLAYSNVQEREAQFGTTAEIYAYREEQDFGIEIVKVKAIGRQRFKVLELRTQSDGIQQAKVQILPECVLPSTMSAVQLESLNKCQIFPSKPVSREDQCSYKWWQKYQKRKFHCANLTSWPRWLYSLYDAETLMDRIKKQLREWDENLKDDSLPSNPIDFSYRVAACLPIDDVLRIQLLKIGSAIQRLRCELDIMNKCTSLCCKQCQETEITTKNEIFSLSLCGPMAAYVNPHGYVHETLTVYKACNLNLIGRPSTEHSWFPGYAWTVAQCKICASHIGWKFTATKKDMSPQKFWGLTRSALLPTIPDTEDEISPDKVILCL

[6] = target: Protein cereblon/Baculoviral IAP repeat-containing protein 2 (Homo sapiens) (UniProt Q13490+Q96SW2); assay: PROTAC activity at CRBN/IAP in human MM1.S cells assessed as induction of cIAP1 degradation by measuring remaining protein level at 0.1 uM incubated for 16 hrs by western blot analysis; assay type: cell-based; outline: as §1
Chain of Protein cereblon/Baculoviral IAP repeat-containing protein 2 (Homo sapiens) (Q13490 whole entry, looked up): as the sequence (Q13490 whole entry, looked up) above
Chain of Protein cereblon/Baculoviral IAP repeat-containing protein 2 (Homo sapiens) (Q96SW2 whole entry, looked up): as the sequence (Q96SW2 whole entry, looked up) above

[7] = target: Protein cereblon/Baculoviral IAP repeat-containing protein 3 (Homo sapiens) (UniProt Q13489+Q96SW2); assay: PROTAC activity at CRBN/IAP in human MM1.S cells assessed as induction of cIAP2 degradation by measuring remaining protein level at 0.1 uM incubated for 16 hrs by western blot analysis; assay type: cell-based; outline: as §1
Chain of Protein cereblon/Baculoviral IAP repeat-containing protein 3 (Homo sapiens) (Q13489 whole entry, looked up): as the sequence (Q13489 whole entry, looked up) above
Chain of Protein cereblon/Baculoviral IAP repeat-containing protein 3 (Homo sapiens) (Q96SW2 whole entry, looked up): as the sequence (Q96SW2 whole entry, looked up) above

[8] = target: Protein cereblon-IAP (Homo sapiens) (UniProt P98170+Q13489+Q13490+Q96SW2); assay: PROTAC activity at CRBN/IAP in human MM1.S cells assessed as induction of CRBN degradation by measuring remaining protein level at 0.1 uM incubated for 16 hrs by western blot analysis; assay type: cell-based; outline: as §1
Chain of Protein cereblon-IAP (Homo sapiens) (P98170 whole entry, looked up): as the sequence (P98170 whole entry, looked up) above
Chain of Protein cereblon-IAP (Homo sapiens) (Q13489 whole entry, looked up): as the sequence (Q13489 whole entry, looked up) above
Chain of Protein cereblon-IAP (Homo sapiens) (Q13490 whole entry, looked up): as the sequence (Q13490 whole entry, looked up) above
Chain of Protein cereblon-IAP (Homo sapiens) (Q96SW2 whole entry, looked up): as the sequence (Q96SW2 whole entry, looked up) above

[9] = target: T5, Protein cereblon/E3 ubiquitin-protein ligase XIAP (Homo sapiens); assay: PROTAC activity at CRBN/IAP in human MM1.S cells assessed as induction of XIAP degradation at 1 uM incubated for 16 hrs by western blot analysis; assay type: cell-based; outline: as §1
[10] = target: T2, von Hippel-Lindau disease tumor suppressor/Baculoviral IAP repeat-containing protein 2 (Homo sapiens); assay: PROTAC activity at VHL/IAP in human HG-3 cells harboring wild type VHL assessed as induction of cIAP1 degradation at 1 uM incubated for 16 hrs by western blot analysis; assay type: cell-based
Outline: (§3)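 HG3 cells expressing Cas9 (lentiviral, blasticidin-selected) transduced with sgRNA against VHL or control luciferase (≥95% tomato-positive by FACS at 48 h); treated 1 μM for 16 h; lysed, SDS-PAGE, PVDF immunoblot with ECL detection, bands quantified by densitometry.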

[11] = target: T4, von Hippel-Lindau disease tumor suppressor/E3 ubiquitin-protein ligase XIAP (Homo sapiens); assay: PROTAC activity at VHL/IAP in human HG-3 cells harboring wild type VHL assessed as induction of XIAP degradation at 1 uM incubated for 16 hrs by western blot analysis; assay type: cell-based; outline: as §3
[12] = target: Baculoviral IAP repeat-containing protein 2 (Homo sapiens) (UniProt Q13490); assay: Induction of cIAP1 degradation in human VHL knock-out HG-3 cells at 1 uM incubated for 16 hrs by western blot analysis; assay type: cell-based; outline: as §3
Chain of Baculoviral IAP repeat-containing protein 2 (Homo sapiens) (Q13490 whole entry): as the sequence (Q13490 whole entry, looked up) above

[13] = target: Protein cereblon/Zinc finger protein Aiolos (Homo sapiens) (UniProt Q96SW2+Q9UKT9); assay: PROTAC activity at CRBN/IKZF3 in human MM1.S cells assessed as induction of IKZF3 degradation at 1 uM incubated for 16 hrs by western blot analysis; assay type: cell-based; outline: as §1
Chain of Protein cereblon/Zinc finger protein Aiolos (Homo sapiens) (Q96SW2 whole entry, looked up): as the sequence (Q96SW2 whole entry, looked up) above
Chain of Protein cereblon/Zinc finger protein Aiolos (Homo sapiens) (Q9UKT9 whole entry, looked up): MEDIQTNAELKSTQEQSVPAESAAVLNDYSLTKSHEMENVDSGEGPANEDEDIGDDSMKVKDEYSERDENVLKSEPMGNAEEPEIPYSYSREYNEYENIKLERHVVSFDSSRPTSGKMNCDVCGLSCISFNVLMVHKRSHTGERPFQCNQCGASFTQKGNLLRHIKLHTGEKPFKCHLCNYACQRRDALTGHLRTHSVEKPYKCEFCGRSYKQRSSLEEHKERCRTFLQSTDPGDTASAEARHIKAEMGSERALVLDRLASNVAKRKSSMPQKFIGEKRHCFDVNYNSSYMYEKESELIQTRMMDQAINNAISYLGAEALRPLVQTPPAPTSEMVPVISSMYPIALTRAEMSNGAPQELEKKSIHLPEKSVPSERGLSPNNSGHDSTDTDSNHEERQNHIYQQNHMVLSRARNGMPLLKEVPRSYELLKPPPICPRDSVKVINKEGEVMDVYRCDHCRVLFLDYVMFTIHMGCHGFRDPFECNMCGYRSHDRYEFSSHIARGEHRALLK

[14] = target: T4, von Hippel-Lindau disease tumor suppressor/E3 ubiquitin-protein ligase XIAP (Homo sapiens); assay: PROTAC activity at VHL/IAP in human MM1.S cells assessed as induction of XIAP degradation at 1 uM incubated for 16 hrs by western blot analysis; assay type: cell-based; outline: as §2
[15] = target: T3, von Hippel-Lindau disease tumor suppressor/Baculoviral IAP repeat-containing protein 3 (Homo sapiens); assay: PROTAC activity at VHL/IAP in human MM1.S cells assessed as induction of cIAP2 degradation at 1 uM incubated for 16 hrs by western blot analysis; assay type: cell-based; outline: as §2
[16] = target: T2, von Hippel-Lindau disease tumor suppressor/Baculoviral IAP repeat-containing protein 2 (Homo sapiens); assay: PROTAC activity at VHL/IAP in human MM1.S cells assessed as induction of cIAP1 degradation at 1 uM incubated for 16 hrs by western blot analysis; assay type: cell-based; outline: as §2
[17] = target: T4, von Hippel-Lindau disease tumor suppressor/E3 ubiquitin-protein ligase XIAP (Homo sapiens); assay: PROTAC activity at VHL/IAP in human MM1.S cells assessed as induction of XIAP degradation at 10 nM incubated for 16 hrs by western blot analysis; assay type: cell-based; outline: as §2
[18] = target: T3, von Hippel-Lindau disease tumor suppressor/Baculoviral IAP repeat-containing protein 3 (Homo sapiens); assay: PROTAC activity at VHL/IAP in human MM1.S cells assessed as induction of cIAP2 degradation at 10 nM incubated for 16 hrs by western blot analysis; assay type: cell-based; outline: as §2
[19] = target: T2, von Hippel-Lindau disease tumor suppressor/Baculoviral IAP repeat-containing protein 2 (Homo sapiens); assay: PROTAC activity at VHL/IAP in human MM1.S cells assessed as induction of cIAP1 degradation at 10 nM incubated for 16 hrs by western blot analysis; assay type: cell-based; outline: as §2
RPMI-8226 = assay: Cytotoxicity against human RPMI-8226 cells assessed as reduction in cell viability measured after 96 hrs in presence of TNF-alpha by CellTiter-Glo luminescent assay; assay type: functional, cell-based; settings: RPMI-8226, 96 h
Outline: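 Cells kept in RPMI-1640 with 10% FBS, 1% penicillin/streptomycin and 1% L-glutamine at 37 °C, 5% CO2. Seeded with compounds and incubated 96 h at 37 °C with TNF-α at 1 ng/mL. Viability read by CellTiter-Glo luminescence and normalized to DMSO-treated control. Mean ± SD of biological triplicates.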

[20] = target: T1, von Hippel-Lindau disease tumor suppressor/IAP (Homo sapiens); assay: PROTAC activity at VHL/IAP in human MM1.S cells assessed as induction of VHL30 degradation at 1 uM incubated for 16 hrs by western blot analysis; assay type: cell-based; outline: as §1
[21] = target: von Hippel-Lindau disease tumor suppressor (Homo sapiens) (UniProt P40337); assay: Induction of VHL30 degradation in human MM1.S cells assessed as remaining protein level at 0.1 uM incubated for 16 hrs by western blot analysis; assay type: cell-based; outline: as §1
Chain of von Hippel-Lindau disease tumor suppressor (Homo sapiens) (P40337 whole entry, looked up): as the sequence (P40337 whole entry, looked up) above

[22] = target: Baculoviral IAP repeat-containing protein 2 (Homo sapiens) (UniProt Q13490); assay: Induction of cIAP1 degradation in human MM1.S cells assessed as remaining protein level at 0.1 uM incubated for 16 hrs by western blot analysis; assay type: cell-based
Outline: (§4)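 Lysed, run on SDS-PAGE and transferred to PVDF. Probed with primary antibodies overnight at 4 °C, then HRP secondaries, with ECL detection. Band densitometry normalized to loading control and to DMSO-treated cells. Averages of at least three independent experiments.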

[23] = target: Baculoviral IAP repeat-containing protein 3 (Homo sapiens) (UniProt Q13489); assay: Induction of cIAP2 degradation in human MM1.S cells assessed as remaining protein level at 0.1 uM incubated for 16 hrs by western blot analysis; assay type: cell-based; outline: as §4
Chain of Baculoviral IAP repeat-containing protein 3 (Homo sapiens) (Q13489 whole entry): as the sequence (Q13489 whole entry, looked up) above

[24] = target: Baculoviral IAP repeat-containing protein 2 (Homo sapiens) (UniProt Q13490); assay: Induction of cIAP1 degradation in human MM1.S cells at 1 uM incubated for 16 hrs by western blot analysis; assay type: cell-based; outline: as §1

CN[C@@H](C)C(=O)N[C@H](C(=O)N1C[C@@H](Oc2cccc(OCCCCC(=O)N[C@H](C(=O)N3C[C@H](O)C[C@H]3C(=O)NCc3ccc(-c4scnc4C)cc3)C(C)(C)C)c2)C[C@H]1C(=O)N[C@@H]1CCCc2ccccc21)C1CCCCC1
Activity [1]: 38% | Activity [2]: Active | Activity [3]: Active | Activity [4]: Active

CN[C@@H](C)C(=O)N[C@H](C(=O)N1C[C@@H](Oc2cccc(OCCCCCCCCNc3cccc4c3C(=O)N(C3CCC(=O)NC3=O)C4=O)c2)C[C@H]1C(=O)N[C@@H]1CCCc2ccccc21)C1CCCCC1 (some centres not stated)
Activity [5]: 4% | Activity [6]: 5% | Activity [7]: 14% | Activity [8]: 90%

CN[C@@H](C)C(=O)N[C@H](C(=O)N1C[C@@H](Oc2cccc(OCCOCCCCCCOCCCCCCNc3cccc4c3C(=O)N(C3CCC(=O)N(C)C3=O)C4=O)c2)C[C@H]1C(=O)N[C@@H]1CCCc2ccccc21)C1CCCCC1 (some centres not stated)
Activity [9]: inactive

CN[C@@H](C)C(=O)N[C@H](C(=O)N1C[C@@H](Oc2cccc(OCCOCCOCC(=O)N[C@H](C(=O)N3C[C@H](O)C[C@H]3C(=O)NCc3ccc(-c4scnc4C)cc3)C(C)(C)C)c2)C[C@H]1C(=O)N[C@@H]1CCCc2ccccc21)C1CCCCC1
Activity [10]: Active | Activity [11]: Active | Activity [12]: Active

CN[C@@H](C)C(=O)N[C@H](C(=O)N1C[C@@H](Oc2cccc(OCCCCOCCCCNc3cccc4c3C(=O)N(C3CCC(=O)NC3=O)C4=O)c2)C[C@H]1C(=O)N[C@@H]1CCCc2ccccc21)C1CCCCC1 (some centres not stated)
Activity [13]: Active

CN[C@@H](C)C(=O)N[C@H](C(=O)N1CC(Oc2cccc(OCCCCCCOCCCCCCOCC(=O)N[C@H](C(=O)N3C[C@H](O)C[C@H]3C(=O)NCc3ccc(-c4scnc4C)cc3)C(C)(C)C)c2)C[C@H]1C(=O)N[C@@H]1CCCc2ccccc21)C1CCCCC1 (single isomer, unassigned)
Activity [10]: Active | Activity [11]: Active | Activity [12]: Active

CN[C@@H](C)C(=O)N[C@H](C(=O)N1C[C@@H](Oc2cccc(OCCCCCCCC(=O)N[C@H](C(=O)N3C[C@H](O)C[C@H]3C(=O)NCc3ccc(-c4scnc4C)cc3)C(C)(C)C)c2)C[C@H]1C(=O)N[C@@H]1CCCc2ccccc21)C1CCCCC1
Activity [10]: Active | Activity [11]: Active | Activity [12]: Active

CN[C@@H](C)C(=O)N[C@H](C(=O)N1C[C@@H](Oc2cccc(OCCCCCCOCCCCCCOCCCCCCOc3cc(-c4scnc4C)ccc3CNC(=O)[C@@H]3C[C@@H](O)CN3C(=O)[C@H](C(C)C)N3Cc4ccccc4C3=O)c2)C[C@H]1C(=O)N[C@@H]1CCCc2ccccc21)C1CCCCC1
Activity [14]: Active | Activity [15]: Active | Activity [16]: Active | Activity [17]: inactive | Activity [18]: inactive | Activity [19]: inactive

CN[C@@H](C)C(=O)N[C@H](C(=O)N1C[C@@H](Oc2cccc(OCCCCC(=O)N[C@H](C(=O)N3C[C@@H](O)C[C@H]3C(=O)NCc3ccc(-c4scnc4C)cc3)C(C)(C)C)c2)C[C@H]1C(=O)N[C@@H]1CCCc2ccccc21)C1CCCCC1
IC50 (RPMI-8226): > 5 µM

CN[C@@H](C)C(=O)N[C@H](C(=O)N1C[C@@H](Oc2cccc(OCCCCOCCCC(=O)N[C@H](C(=O)N3C[C@H](O)C[C@H]3C(=O)NCc3ccc(-c4scnc4C)cc3)C(C)(C)C)c2)C[C@H]1C(=O)N[C@@H]1CCCc2ccccc21)C1CCCCC1
Activity [20]: Active

CN[C@@H](C)C(=O)N[C@H](C(=O)N1C[C@@H](Oc2cccc(OCCCCCOCCCCCOCCCCCCNc3cccc4c3C(=O)N(C3CCC(=O)NC3=O)C4=O)c2)C[C@H]1C(=O)N[C@@H]1CCCc2ccccc21)C1CCCCC1 (some centres not stated)
Activity [13]: Active

CN[C@@H](C)C(=O)N[C@H](C(=O)N1C[C@@H](Oc2ccccc2)C[C@H]1C(=O)N[C@@H]1CCCc2ccccc21)C1CCCCC1
Activity [21]: 72% | Activity [22]: 7% | Activity [23]: 47% | Activity [24]: Active
